High-throughput results from PubChem BioAssay.
Candida biofilm: kills Candida albicans biofilms; inhibition, % at 6 µM; AID 834; 85,000 tested, 0.14% active; C. albicans biofilm + clotrimazole, Alamar Blue;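 active = inhibition above 20%; inactive = inhibition below 20%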;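 note: preformed 24 hr biofilms exposed to compound for 48 hr; 0% = biofilm without compound and 100% = blank killed by clotrimazole plus chlorhexidine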
FAK blocker: blocks human focal adhesion kinase activity. Q05397. inhibition, %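 (tested at 7 µM)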. biochemical FAK kinase activity assay. 97,000 tested, 0.84% active; in the data active = inhibition above about 19%;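 note: 0% = DMSO and 100% = reference compound high control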
Target sequence (Q05397 whole entry, looked up): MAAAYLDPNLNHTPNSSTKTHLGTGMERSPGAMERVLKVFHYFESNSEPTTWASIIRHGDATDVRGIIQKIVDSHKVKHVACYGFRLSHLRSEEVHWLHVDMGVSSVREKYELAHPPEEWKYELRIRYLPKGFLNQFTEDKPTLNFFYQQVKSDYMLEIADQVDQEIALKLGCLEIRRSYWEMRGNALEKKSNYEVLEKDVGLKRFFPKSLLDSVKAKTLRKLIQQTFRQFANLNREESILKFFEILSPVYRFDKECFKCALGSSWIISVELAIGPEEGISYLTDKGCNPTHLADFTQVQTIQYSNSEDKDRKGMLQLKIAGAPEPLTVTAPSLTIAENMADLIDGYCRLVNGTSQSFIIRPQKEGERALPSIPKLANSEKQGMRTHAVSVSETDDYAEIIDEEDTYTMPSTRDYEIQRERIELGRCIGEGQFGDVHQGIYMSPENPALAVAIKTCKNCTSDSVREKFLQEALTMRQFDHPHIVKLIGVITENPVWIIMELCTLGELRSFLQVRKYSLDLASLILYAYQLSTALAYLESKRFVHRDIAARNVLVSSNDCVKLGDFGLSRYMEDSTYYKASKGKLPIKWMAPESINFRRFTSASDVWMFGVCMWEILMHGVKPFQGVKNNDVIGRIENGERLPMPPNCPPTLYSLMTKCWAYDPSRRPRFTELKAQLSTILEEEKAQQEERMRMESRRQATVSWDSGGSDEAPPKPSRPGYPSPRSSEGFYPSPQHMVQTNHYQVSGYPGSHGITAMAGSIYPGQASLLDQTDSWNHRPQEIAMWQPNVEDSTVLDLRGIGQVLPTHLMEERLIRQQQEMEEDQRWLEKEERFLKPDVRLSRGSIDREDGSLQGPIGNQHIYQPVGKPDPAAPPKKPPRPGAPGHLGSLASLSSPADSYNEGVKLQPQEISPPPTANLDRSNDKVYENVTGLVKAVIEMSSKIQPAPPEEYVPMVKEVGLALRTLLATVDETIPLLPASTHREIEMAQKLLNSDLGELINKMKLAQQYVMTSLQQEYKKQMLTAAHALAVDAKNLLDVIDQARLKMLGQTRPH
PostGolgi ctrl: growth of the yeast control strain, post-Golgi counter-screen; efflux-deficient yeast background strain, growth absorbance A615, 16 h; 98,000 tested, 5% active; inhibition, % at 10 µM; AID 738
PTK2B oligo ant: Pyk2 (human) oligomerization antagonism | Q14289 | Q293 cells, Pyk2 FERM NanoBiT luminescence; hits give low values | z-score (the deposit names both 25 µM and 10 µM) | 99,000 tested, 0.83% active;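 active = Z-score of -3 or lower, scaled per plate to the spread of control and sample wells; inactive = z-score above -3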;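 note: negative z-score means lost luminescence so less FERM oligomerization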
PostGolgi yeast: growth inhibition of a yeast mutant, post-Golgi transport screen | post-Golgi transport phenotypic cell assay | inhibition, % at 10 µM | 98,000 tested, 0.9% active | AID 739;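 note: yeast cells grown in 1536-well plates; yeast grown about 18 h at 30C before absorbance read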
tolC growth inh: blocks growth of E. coli BW25113 tolC mutant; OD615; growth inhibition, % at 10 µM (by protocol); 65,000 tested, 2.2% active;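 active = growth inhibition at or above a cutoff equal to the mean over every tested compound plus 3 SD, cut at about 60% in these data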;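 note: growth measured after 20 h incubation at 37 °C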
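Doses: one dose of 10 µM final / Material: E. coli BW25113 ΔtolC::kan, tolC deletion mutant strain / Buffer or medium: LB with kanamycin 50 µg/mL / Evaluation: percent growth inhibition / Detection: optical density read at 615 nm / Incubation: 37 °C, 20 h exposure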
An asterisk follows results filed as active; · = no result given. A selection: hits, their analogues and other compounds. The true share with any hit is near 6.9%. Cut-off read from the data, not from the text of the source, unless noted: active = inhibition above about 30%; inactive = the rest.

SMILES | Candida biofilm | FAK blocker | PostGolgi ctrl | PTK2B oligo ant | PostGolgi yeast | tolC growth inh
COc1ccc(OC)c(Nc2nc(-c3cccs3)cs2)c1 | 7 | -1 | 13 | -1.1 | -1 | 61*
c1ccc(N2CCN(c3ccccc3)C2c2ccncc2)cc1 | 8 | 3 | 31* | -0.18 | 7 | ·
CCC1CCCCN1C(=O)c1cc(-c2ccc(Cl)c(Cl)c2)on1 (centres undefined) | 1 | · | 28 | -0.69 | -3 | 100*
COC(=O)c1[nH]c2cc(OC)ccc2c1NC(=O)CCN1CCN(c2ccccc2)CC1 | 5 | 0 | 8 | 0.5 | 2 | ·
CC(=O)N1N=C(c2cccc([N+](=O)[O-])c2)OC1c1ccc(Cl)cc1Cl (centres undefined) | · | 0 | 34* | -0.29 | 10 | ·
CCN(CC)S(=O)(=O)c1ccc(NCc2ccccc2)nc1 | 5 | 4 | 38* | 0.46 | -4 | -11
c1ccc2c(c1)NC(c1ccncc1)n1c-2nc2ccccc21 (centres undefined) | 9 | 3 | 9 | 0.21 | -3 | 11
CN1C(=O)CSc2ccc(NC(=O)Nc3ccccn3)cc21 | 5 | 12 | 7 | -2.4 | 0 | -1
Cc1ccccc1-c1nnc2c3ccccc3c(C)nn12 | -1 | -1 | · | 0.2 | · | ·
O=C(OCn1nnc2ccccc2c1=O)c1cn(-c2ccccc2)nc1-c1cccnc1 | -1 | 6 | 4 | -4.1* | 34* | 15
CCOC(=O)c1cc(C)n(S(=O)(=O)c2ccc(C)cc2)c1C | · | -4 | 1 | 0.16 | -7 | 66*
CCCCCN(C(=O)COC(=O)c1ccc(Br)o1)c1c(N)n(CCCC)c(=O)[nH]c1=O | · | 0 | 23 | 0.78 | 4 | ·
COc1ccc(Cl)cc1NC(=S)N1CCN(C(=O)c2ccco2)CC1 | · | -8 | 3 | -0.14 | -7 | ·
CCCc1nc(SCC(=O)Nc2ccc(N3CCOCC3)cc2)c2ccccc2n1 | -1 | 10 | · | -0.32 | · | ·
CC(C)CC(=O)Nc1cccc2c1C(=O)N(c1ccccc1)C2=O | 7 | -1 | · | -1.1 | · | ·
O=S(=O)(c1ccc(Cl)cc1)N1CCCC1c1nc(-c2cccc(Cl)c2)no1 (centres undefined) | · | -6 | 33* | -0.39 | 1 | ·
O=C(Nc1cccc(Cl)c1)N(CCCN1CCOCC1)Cc1ccccc1F | 3 | 3 | 4 | -0.38 | 0 | 68*
Cc1nc2sc3c(c2c(=O)o1)CCCC3 | 7 | 0 | 0 | 1.6 | 10 | -3
O=C(Nc1ccc(C(F)(F)F)cc1Cl)c1ccc(Cn2cc(Br)cn2)o1 | 4 | 4 | 39* | 1.3 | -1 | 99*
O=C1c2ccccc2C(=O)C1c1nccc2ccccc12 | · | · | 61* | -0.46 | 4 | 18
CCOc1ccc(N/C(SC)=C(/C#N)C(N)=O)cc1 | 4 | 17 | -14 | -0.17 | 0 | -13
COC(=O)c1cn(CC(=O)N2C(C)CCCC2C)c2ccccc12 (centres undefined) | -1 | -1 | · | -0.61 | · | ·
CCCn1c(=O)c2ccccc2n2c(SCC(=O)NCc3cccs3)nnc12 | 4 | -2 | 40* | 0.1 | -1 | 16
COC(=O)C(NC(=O)C(NC(=O)c1ccccc1)C(C)C)C(C)C (centres undefined) | 7 | -1 | 3 | 1.1 | -4 | 2
CC1=CCC(COC(=O)Nc2ccccc2)CC1 (centres undefined) | 8 | 7 | 31* | 1.3 | 1 | 98*
SMILES | Candida biofilm | FAK blocker | PostGolgi ctrl | PTK2B oligo ant | PostGolgi yeast | tolC growth inh
C=CCn1c(SC(C)C(=O)NCCC2=CCCCC2)nc2ccccc2c1=O (centres undefined) | 3 | 1 | 32* | 0.62 | -7 | ·
CCOCCCNC(=O)c1ccccc1SC | 10 | -8 | 3 | 0 | 2 | -15
COc1ccc(-c2cc(-c3ccccc3O)[nH]n2)cc1OC | 11 | -3 | 11 | -1.4 | 2 | 46
CCCCCCCCn1cnc2c(N)c(C)c(C)cc21 | · | 3 | 29 | -1.2 | 10 | ·
COc1ccccc1CNC(=O)C1CCN(Cc2nc(-c3ccc(Cl)cc3)oc2C)CC1 | 0 | · | · | · | · | 1
CCCn1c2ccccc2c2nnc(SCC(=O)OC)nc21 | 11 | -7 | 8 | -0.4 | 24 | -14
Cc1occc1C(=O)Nc1sc2c(c1C(N)=O)CCCCC2 | 4 | 2 | 31* | -0.14 | 0 | 1
CCCCCc1cc(O)c2c(C)cc(=O)oc2c1 | 0 | 0 | 61* | -2.7 | 9 | 86*
CC(=O)NCCc1cc2ccc(C)cc2[nH]c1=O | 3 | 3 | -2 | -0.33 | 24 | -22
Cc1ccc(S(=O)(=O)NC(C)(C)CSc2nncn2N)cc1 | 7 | 0 | 16 | -0.18 | 4 | -8
Cc1cc(C)cc(N=c2c([N+](=O)[O-])nn(-c3cccc(Cl)c3)n2O)c1 | 0 | 2 | 28 | -0.62 | 6 | ·
CCSC(C)CC1C/C(=N/O)c2c(CC)noc2C1 (centres undefined) | 4 | · | 14 | -0.26 | 1 | 61*
CCn1c(O)c(C=NCc2cccs2)c(=O)n(CC)c1=S | 1 | 6 | 57* | -0.7 | 18 | ·
O=C(C1CCCCN1S(=O)(=O)c1ccc(F)cc1)N1CCN(c2ccccc2F)CC1 (centres undefined) | · | -1 | 25 | · | 2 | 11
COC(=O)c1cc2ccccc2c(-c2c(O)ccc3ccccc23)c1O | · | · | · | -1.6 | · | ·
COc1ccc(F)cc1S(=O)(=O)N1CCN(Cc2ccc3c(c2)OCO3)CC1 | 8 | 2 | 24 | 0.42 | 2 | 11
O=C(c1cc(=O)[nH]c2ccccc12)N1CCN(S(=O)(=O)c2ccc3ccccc3c2)CC1 | 1 | -1 | 21 | -3.3* | -6 | ·
COc1cc2c(cc1NS(=O)(=O)N1CCCC1)oc1ccccc12 | 4 | 13 | 49* | -2.5 | 21 | ·
Cn1cccc1/C=N/n1c(-c2ccc(Cl)cc2Cl)n[nH]c1=S | · | 1 | 43* | -0.17 | 4 | ·
O=C(NCCN1CCCC1)C1(S(=O)(=O)c2ccc(Cl)cc2)CC1 | · | -2 | 38* | 1.6 | 9 | -2
COc1ccc2c(c1)S/C(=C\C(=O)c1ccncc1)N2C | 9 | 0 | 86* | -0.83 | 51* | 4
OC(CN1CCN(c2ccccn2)CC1)Cn1c2ccc(Cl)cc2c2cc(Cl)ccc21 (centres undefined) | 4 | 4 | 97* | 0.18 | 97* | ·
CCOc1ccccc1CNC(=O)c1cc2oc3ccccc3c2n1CC | -1 | 0 | 31* | -2 | -7 | ·
CC(C)N=c1scc(-c2ccco2)n1/N=C/c1ccc(O)c(O)c1 | 7 | 2 | 55* | 0.07 | 3 | ·
CC(C)C(NC(=O)c1ccc(C(C)(C)C)cc1)C(=O)O (centres undefined) | 9 | -3 | 3 | 1.4 | 0 | ·
Cc1csc(NC(=O)C2COc3ccccc3O2)n1 (centres undefined) | -5 | 2 | 27 | -0.02 | 3 | ·
CCCCCCC(=O)N1CCC(c2nc3c(nnn3Cc3ccccc3Cl)c(=O)[nH]2)CC1 | 7 | 3 | 8 | -1.2 | -4 | 100*
